Test results reported in ChEMBL document CHEMBL1142201, “Tolerance to the glycopeptides vancomycin and teicoplanin in coagulase-negative staphylococci” (2007).

Columns and labels:
Assay type in all cases: functional
[1] = tested on: Staphylococcus lugdunensis; assay: Reduction of vancomycin-tolerant Staphylococcus lugdunensis 111A53 isolate assessed as bacterial counts at 20 times MIC after 24 hrs by time-kill curve method
Method in brief: (§1)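 CLSI time-kill in 50 ml Mueller-Hinton broth, mean starting inoculum 5.6 log10 CFU/ml. Vancomycin or teicoplanin at 5×, 10× or 20× the agar-dilution MIC. Viable counts taken before and 6 and 24 h after antibiotic addition; samples diluted 10-fold and plated in duplicate on prewarmed blood agar. Change reported as mean log CFU/ml.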

[2] = tested on: Staphylococcus lugdunensis; assay: Reduction of vancomycin-tolerant Staphylococcus lugdunensis 111A53 isolate assessed as bacterial counts at 5 times MIC after 6 hrs by time-kill curve method; method in brief: as §1
[3] = tested on: Staphylococcus lugdunensis; assay: Antibacterial activity against coagulase-negative Staphylococcus lugdunensis isolate assessed as bacterial counts at 10 times MIC after 24 hrs
Method in brief: (§2)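 CLSI time-kill in 50 ml Mueller-Hinton broth. Mean starting inoculum 5.6 log10 CFU/ml; vancomycin or teicoplanin at 10× MIC, with MIC from CLSI agar dilution. Counts taken just before and 6 and 24 h after antibiotic addition: samples diluted 10-fold to avoid carryover and plated in duplicate on prewarmed blood agar. Result given as Δlog CFU/ml; each strain run in duplicate.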

[4] = tested on: Staphylococcus lugdunensis; assay: Antibacterial activity against coagulase-negative Staphylococcus lugdunensis isolate assessed as bacterial counts at 10 times MIC after 6 hrs; method in brief: as §2
[5] = tested on: Staphylococcus lugdunensis; assay: Antibacterial activity against coagulase-negative Staphylococcus lugdunensis 111A223 isolate assessed as bacterial counts at 10 times MIC after 6 hrs; method in brief: as §2
[6] = tested on: Staphylococcus lugdunensis; assay: Reduction of vancomycin-tolerant Staphylococcus lugdunensis 111A53 isolate assessed as bacterial counts at 5 times MIC after 24 hrs by time-kill curve method; method in brief: as §1
[7] = tested on: Staphylococcus lugdunensis; assay: Antibacterial activity against coagulase-negative Staphylococcus lugdunensis 111A53 isolate assessed as bacterial counts at 10 times MIC after 6 hrs; method in brief: as §2
[8] = tested on: Staphylococcus lugdunensis; assay: Reduction of vancomycin-tolerant Staphylococcus lugdunensis 111A53 isolate assessed as bacterial counts at 10 times MIC after 24 hrs by time-kill curve method; method in brief: as §1
[9] = tested on: Staphylococcus lugdunensis; assay: Reduction of teicoplanin-tolerant Staphylococcus lugdunensis 111A91 isolate assessed as bacterial counts at 10 times MIC after 24 hrs by time-kill curve method; method in brief: as §1
[10] = tested on: Staphylococcus; assay: Antibacterial activity against coagulase-negative Staphylococcus assessed as bacterial counts at 10 times MIC after 6 hrs; method in brief: as §2
[11] = tested on: Staphylococcus lugdunensis; assay: Reduction of teicoplanin-tolerant Staphylococcus lugdunensis 111A91 isolate assessed as bacterial counts at 5 times MIC after 24 hrs by time-kill curve method; method in brief: as §1
[12] = tested on: Staphylococcus lugdunensis; assay: Antibacterial activity against coagulase-negative Staphylococcus lugdunensis 111A91 isolate assessed as bacterial counts at 10 times MIC after 24 hrs; method in brief: as §2
[13] = tested on: Staphylococcus lugdunensis; assay: Antibacterial activity against coagulase-negative Staphylococcus lugdunensis 111A229 isolate assessed as bacterial counts at 10 times MIC after 6 hrs; method in brief: as §2
[14] = tested on: Staphylococcus lugdunensis; assay: Reduction of teicoplanin-tolerant Staphylococcus lugdunensis 111A91 isolate assessed as bacterial counts at 20 times MIC after 6 hrs by time-kill curve method; method in brief: as §1
[15] = tested on: Staphylococcus lugdunensis; assay: Reduction of teicoplanin-tolerant Staphylococcus lugdunensis 111A91 isolate assessed as bacterial counts at 20 times MIC after 24 hrs by time-kill curve method; method in brief: as §1
[16] = tested on: Staphylococcus lugdunensis; assay: Reduction of teicoplanin-tolerant Staphylococcus lugdunensis 111A91 isolate assessed as bacterial counts at 10 times MIC after 6 hrs by time-kill curve method; method in brief: as §1
[17] = tested on: Staphylococcus lugdunensis; assay: Antibacterial activity against coagulase-negative Staphylococcus lugdunensis 111A223 isolate assessed as bacterial counts at 10 times MIC after 24 hrs; method in brief: as §2
[18] = tested on: Staphylococcus; assay: Antibacterial activity against coagulase-negative Staphylococcus assessed as bacterial counts at 10 times MIC after 24 hrs; method in brief: as §2
[19] = tested on: Staphylococcus lugdunensis; assay: Reduction of vancomycin-tolerant Staphylococcus lugdunensis 111A53 isolate assessed as bacterial counts at 20 times MIC after 6 hrs by time-kill curve method; method in brief: as §1
[20] = tested on: Staphylococcus lugdunensis; assay: Antibacterial activity against coagulase-negative Staphylococcus lugdunensis ATCC 43809 assessed as bacterial counts at 10 times MIC after 24 hrs; method in brief: as §2
[21] = tested on: Staphylococcus lugdunensis; assay: Reduction of teicoplanin-tolerant Staphylococcus lugdunensis 111A91 isolate assessed as bacterial counts at 5 times MIC after 6 hrs by time-kill curve method; method in brief: as §1
[22] = tested on: Staphylococcus lugdunensis; assay: Antibacterial activity against coagulase-negative Staphylococcus lugdunensis 111A229 isolate assessed as bacterial counts at 10 times MIC after 24 hrs; method in brief: as §2
[23] = tested on: Staphylococcus lugdunensis; assay: Antibacterial activity against coagulase-negative Staphylococcus lugdunensis ATCC 49576 assessed as bacterial counts at 10 times MIC after 6 hrs; method in brief: as §2
[24] = tested on: Staphylococcus lugdunensis; assay: Antibacterial activity against coagulase-negative Staphylococcus lugdunensis ATCC 49576 assessed as bacterial counts at 10 times MIC after 24 hrs; method in brief: as §2
[25] = tested on: Staphylococcus lugdunensis; assay: Reduction of vancomycin-tolerant Staphylococcus lugdunensis 111A53 isolate assessed as bacterial counts at 10 times MIC after 6 hrs by time-kill curve method; method in brief: as §1
[26] = tested on: Staphylococcus lugdunensis; assay: Ratio of MBC to MIC against teicoplanin-tolerant Staphylococcus lugdunensis 111A91 isolate
Method in brief: (§3)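 MBC/MIC by CLSI broth method, starting inoculum between 10^5 and 10^6 CFU/ml in Mueller-Hinton broth. Vancomycin and teicoplanin tested; S. aureus ATCC 25923 quality control included in each assay. Three separate assays, each ratio reported individually.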

[27] = tested on: Staphylococcus lugdunensis; assay: Antibacterial activity against coagulase-negative Staphylococcus lugdunensis ATCC 43809 assessed as bacterial counts at 10 times MIC after 6 hrs; method in brief: as §2
[28] = tested on: Staphylococcus lugdunensis; assay: Antibacterial activity against coagulase-negative Staphylococcus lugdunensis 111A53 isolate assessed as bacterial counts at 10 times MIC after 24 hrs; method in brief: as §2
[29] = tested on: Staphylococcus lugdunensis; assay: Antibacterial activity against coagulase-negative Staphylococcus lugdunensis 111A91 isolate assessed as bacterial counts at 10 times MIC after 6 hrs; method in brief: as §2
[30] = tested on: Staphylococcus lugdunensis; assay: Ratio of MBC to MIC against vancomycin-tolerant Staphylococcus lugdunensis 111A53 isolate; method in brief: as §3

CN[C@H](CC(C)C)C(=O)N[C@H]1C(=O)N[C@@H](CC(N)=O)C(=O)N[C@H]2C(=O)N[C@H]3C(=O)N[C@H](C(=O)N[C@H](C(=O)O)c4cc(O)cc(O)c4-c4cc3ccc4O)[C@H](O)c3ccc(c(Cl)c3)Oc3cc2cc(c3O[C@@H]2O[C@H](CO)[C@@H](O)[C@H](O)[C@H]2O[C@H]2C[C@](C)(N)[C@H](O)[C@H](C)O2)Oc2ccc(cc2Cl)[C@H]1O [VANCOMYCIN]
log10CFU/ml [1]: -1.74
log10CFU/ml [2]: -0.05
deltalog10CFU/ml [3]: -4.1
deltalog10CFU/ml [4]: -1.17
deltalog10CFU/ml [5]: -0.67
log10CFU/ml [6]: -1.72
deltalog10CFU/ml [7]: -0.31
log10CFU/ml [8]: -1.94
log10CFU/ml [9]: -3.53
deltalog10CFU/ml [10]: -2.98
log10CFU/ml [11]: -3.9
deltalog10CFU/ml [12]: -3.53
deltalog10CFU/ml [13]: -2.24
log10CFU/ml [14]: -0.56
log10CFU/ml [15]: -2.83
log10CFU/ml [16]: -0.31
deltalog10CFU/ml [17]: -1.65
deltalog10CFU/ml [18]: -4.8
log10CFU/ml [19]: -0.07
deltalog10CFU/ml [20]: -2.18
log10CFU/ml [21]: -1.16
deltalog10CFU/ml [22]: -2.42
deltalog10CFU/ml [23]: -1.38
deltalog10CFU/ml [24]: -3.91
log10CFU/ml [25]: -0.31
Ratio [26]: 64
deltalog10CFU/ml [27]: -0.21
deltalog10CFU/ml [28]: -1.94
deltalog10CFU/ml [29]: -0.31
Ratio [30]: 8
